ChEMBL document CHEMBL4118207, “Docking Screens for Dual Inhibitors of Disparate Drug Targets for Parkinson's Disease” (J Med Chem, 2018)
The source made the active and inactive calls. The calls are words filed in the database; no cut-off is given here.

Legend:
Adenosine receptor A2a [1] = biological target: T1, Adenosine receptor A2a (Homo sapiens, UniProt P29274); experiment: Displacement of [3H]ZM241385 from A2A receptor in human HeLa cell membranes at 10 uM after 30 mins by beta-scintillation counting method
T1 sequence (P29274 whole entry): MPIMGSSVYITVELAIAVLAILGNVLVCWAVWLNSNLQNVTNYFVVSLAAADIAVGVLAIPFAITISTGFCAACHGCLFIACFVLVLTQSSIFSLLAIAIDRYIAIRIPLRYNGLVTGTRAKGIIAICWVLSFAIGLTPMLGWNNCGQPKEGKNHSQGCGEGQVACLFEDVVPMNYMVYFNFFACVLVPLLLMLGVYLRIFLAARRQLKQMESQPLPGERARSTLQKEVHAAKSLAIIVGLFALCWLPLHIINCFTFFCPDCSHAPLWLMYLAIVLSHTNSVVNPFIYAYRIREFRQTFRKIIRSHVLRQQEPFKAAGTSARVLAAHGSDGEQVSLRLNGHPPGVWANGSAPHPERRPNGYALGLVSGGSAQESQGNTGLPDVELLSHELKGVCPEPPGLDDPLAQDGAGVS

[2] = biological target: T2, Amine oxidase [flavin-containing] B (Homo sapiens, UniProt P27338); experiment: Inhibition of recombinant human MAO-B expressed in baculovirus infected BTI insect cells using tyramine as substrate preincubated for 30 mins followed by substrate addition measured after 60 mins by amplex red reagent based fluorescence assay
T2 sequence (P27338 whole entry): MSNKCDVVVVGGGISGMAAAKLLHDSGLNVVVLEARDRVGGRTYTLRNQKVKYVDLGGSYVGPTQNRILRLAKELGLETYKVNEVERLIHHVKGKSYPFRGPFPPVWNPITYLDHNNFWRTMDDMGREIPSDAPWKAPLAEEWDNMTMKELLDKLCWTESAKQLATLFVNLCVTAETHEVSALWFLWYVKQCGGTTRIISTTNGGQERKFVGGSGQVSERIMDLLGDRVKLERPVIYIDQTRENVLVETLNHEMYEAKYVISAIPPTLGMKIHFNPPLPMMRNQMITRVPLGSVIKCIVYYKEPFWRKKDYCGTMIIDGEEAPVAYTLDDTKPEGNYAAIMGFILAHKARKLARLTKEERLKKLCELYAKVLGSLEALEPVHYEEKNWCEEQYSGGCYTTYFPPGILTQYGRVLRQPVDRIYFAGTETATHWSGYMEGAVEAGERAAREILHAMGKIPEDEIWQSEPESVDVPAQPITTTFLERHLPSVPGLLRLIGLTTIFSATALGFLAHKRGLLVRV
How it was run: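 Recombinant human MAO-B, final 1 U/mL, in 50 mM Tris-HCl pH 7.5 with 0.05% CHAPS and 1% DMSO. Compounds dosed acoustically over 10^-9 to 10^-4 range, preincubated 30 min at room temperature. Interference controlled without enzyme, with added H2O2.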

[3] = biological target: T2, Amine oxidase [flavin-containing] B; experiment: Inhibition of recombinant human MAO-B expressed in baculovirus infected BTI insect cells using tyramine as substrate preincubated for 30 mins followed by substrate addition measured after 60 mins in presence of Triton X-100 by amplex red reagent based fluorescence assay; conditions: 1 h
Adenosine receptor A2a [4] = biological target: T1, Adenosine receptor A2a; experiment: Displacement of [3H]ZM241385 from A2A receptor in human HeLa cell membranes after 30 mins by beta-scintillation counting method
Adenosine receptor A2a [5] = biological target: T1, Adenosine receptor A2a; experiment: Displacement of [3H]ZM241385 from A2A receptor in human HeLa cell membranes at 30 uM after 30 mins by beta-scintillation counting method relative to control
[6] = biological target: T2, Amine oxidase [flavin-containing] B; experiment: Inhibition of recombinant human MAO-B expressed in baculovirus infected BTI insect cells at 30 uM using tyramine as substrate preincubated for 30 mins followed by substrate addition measured after 60 mins by amplex red reagent based fluorescence assay relative to control; conditions: 1 h
[7] = biological target: T2, Amine oxidase [flavin-containing] B; experiment: Inhibition of recombinant human MAO-B expressed in baculovirus infected BTI insect cells at 10 uM using tyramine as substrate preincubated for 30 mins followed by substrate addition measured after 60 mins by amplex red reagent based fluorescence assay; conditions: 1 h
How it was run: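 Human recombinant MAO-B (final 1 U/mL) in 50 mM Tris-HCl pH 7.5, 0.05% CHAPS, 1% DMSO. Compound added from DMSO stock and pre-incubated 30 min at room temperature. Reaction started with tyramine (10 µM in 2-fold mix) and run 60 min at room temperature. HRP (final 0.1 U/mL) plus Amplex Red (final 10 µM) added; resorufin read at ex 535/em 590 nm over 30 min.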

Adenosine receptor A2a [8] = biological target: T1, Adenosine receptor A2a; experiment: Antagonist activity at human A2A receptor expressed in CHO cells assessed as inhibition of NECA-stimulated cAMP accumulation at 1 uM preincubated for 15 mins followed by NECA addition measured after 15 mins by enzyme immunoassay; assay type: functional, cell-based
How it was run: (§1)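 CHO cells stably transfected with human A2A receptor, seeded 10^4 cells/well 24 h before assay. Washed in DMEM/F-12 with 25 mM Hepes pH 7.4, then switched to the same buffer plus 20 µM rolipram. Compound preincubated 15 min at 37 °C, NECA added at several concentrations for 15 min at 37 °C. cAMP measured by enzyme immunoassay.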

SH-SY5Y = experiment: Cytoprotection against 6-OHDA-induced neurotoxicity in human SH-SY5Y cells assessed as reduction in 6-OHDA-induced cell viability decrease at 0.15 uM preincubated for 3 hrs followed by 6-OHDA addition measured after 24 hrs by resazurin dye based assay relative to control; assay type: functional
How it was run: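 Human SH-SY5Y cells seeded 2.5 x 10^4/well in phenol-red-free DMEM with 1% FBS and 10 µM retinoic acid for 72 h to differentiate. Compound (0.1% v/v DMSO) pretreatment 3 h, then freshly prepared 20 µM 6-OHDA in saline/0.007% ascorbic acid for 24 h. Resazurin (0.02 mg/mL final) added for 2 h as the viability read-out.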

Adenosine receptor A2a [9] = biological target: T1, Adenosine receptor A2a; experiment: Antagonist activity at human A2A receptor expressed in CHO cells assessed as inhibition of NECA-stimulated cAMP accumulation at 100 nM preincubated for 15 mins followed by NECA addition measured after 15 mins by enzyme immunoassay; assay type: functional, cell-based; how it was run: as §1

For `COc1cccc(C(=O)Nc2nc3ccccc3[nH]2)c1`, the inhibition (Adenosine receptor A2a [1]) was “inactive”.

For `O=C(Nc1nc2ccccc2[nH]1)c1ccccc1`, the IC50 [2] was 5000 nM, the “inhibition (INH)” value [3] was “Active” and the Ki (Adenosine receptor A2a [4]) was 2700 nM. For the same compound, the inhibition (Adenosine receptor A2a [5]) was > 60% and the inhibition at 30 µM [6] was > 70%.

For `Cc1ccccc1COC(=O)c1nn(-c2ccccc2)nc1N`, the IC50 [2] was 500 nM and the Ki (Adenosine receptor A2a [4]) was 49 nM.

For `Nc1nn(-c2ccccc2)nc1C(=O)O`, the inhibition (Adenosine receptor A2a [1]) was “inactive” and the “inhibition (INH)” value [7] was “Not Active”.

For `Nc1nn(-c2ccccc2)nc1C(=O)OCc1ccccc1`, the IC50 [2] was 380 nM, the Ki (Adenosine receptor A2a [4]) was 31 nM and the inhibition (Adenosine receptor A2a [5]) was > 60%. For the same compound, the inhibition at 30 µM [6] was > 70%.

For `Nc1nn(-c2ccc(Cl)cc2)nc1C(=O)CCc1ccccc1`, the inhibition (Adenosine receptor A2a [1]) was “inactive”.

`Cc1ccc2nc(NC(=O)c3ccccc3)[nH]c2c1` was tested, and the inhibition (Adenosine receptor A2a [1]) was “inactive”.

`Cc1cccc(C(=O)Nc2nc3ccccc3[nH]2)c1` was tested, and the inhibition (Adenosine receptor A2a [1]) was “inactive”.

For `O=C(Nc1nc2cccc(Cl)c2[nH]1)c1ccccc1`, the inhibition (Adenosine receptor A2a [8]) was “Active”, the Activity (SH-SY5Y) was 14% and the Ki (Adenosine receptor A2a [4]) was 99 nM.

For `Nc1nn(-c2ccccc2)nc1C(=O)CCc1ccccc1`, the inhibition (Adenosine receptor A2a [1]) was “inactive” and the Ki (Adenosine receptor A2a [4]) was 2000 nM.

In the case of `COc1cccc(COC(=O)c2nn(-c3ccccc3)nc2N)c1`, the inhibition (Adenosine receptor A2a [9]) is reported as “Active”, the Activity (SH-SY5Y) is reported as 13% and the Ki (Adenosine receptor A2a [4]) is reported as 19 nM. For the same compound, the inhibition (Adenosine receptor A2a [5]) was > 60%.

For `Nc1nn(-c2ccccc2)nc1C(=O)NCc1ccccc1`, the inhibition (Adenosine receptor A2a [1]) was “inactive” and the Ki (Adenosine receptor A2a [4]) was 23 nM.

For `COc1cccc(CO)c1`, the inhibition (Adenosine receptor A2a [1]) was “inactive” and the “inhibition (INH)” value [7] was “Not Active”.

With `COc1cccc2nc(NC(=O)c3ccccc3)[nH]c12` the inhibition (Adenosine receptor A2a [1]) was “inactive” and the Ki (Adenosine receptor A2a [4]) was 530 nM.

With `Cc1ccc(-n2nc(N)c(C(=O)CCc3ccccc3)n2)cc1` the inhibition (Adenosine receptor A2a [1]) was “inactive”.

For `Nc1nn(-c2ccccc2Cl)nc1C(=O)CCc1ccccc1`, the inhibition (Adenosine receptor A2a [1]) was “inactive” and the Ki (Adenosine receptor A2a [4]) was 630 nM.

`C[C@@H]1Oc2ccc(Nc3ncnc4c3oc3ccccc34)cc2NC1=O` was tested, and the IC50 [2] was 1700 nM, the Ki (Adenosine receptor A2a [4]) was 1200 nM and the inhibition (Adenosine receptor A2a [5]) was > 60%. The inhibition at 30 µM [6] was > 70%.

In the case of `Cc1ccccc1-n1nc(N)c(C(=O)CCc2ccccc2)n1`, the inhibition (Adenosine receptor A2a [1]) is reported as “inactive”.

In the case of `Cc1ccc(C(=O)Nc2nc3ccccc3[nH]2)cc1`, the inhibition (Adenosine receptor A2a [1]) is reported as “inactive”.

With `Cc1ccc(C(=O)Nc2nc3ccccc3[nH]2)cc1C` the inhibition (Adenosine receptor A2a [1]) was “inactive”.

Work on `Cn1c(=O)c2c(nc(/C=C/c3cccc(Cl)c3)n2C)n(C)c1=O` yielded an Activity (SH-SY5Y) of 13%.

With `Cc1ccc(COC(=O)c2nn(-c3ccccc3)nc2N)cc1` the IC50 [2] was 3800 nM, the “inhibition (INH)” value [3] was “Active” and the Ki (Adenosine receptor A2a [4]) was 150 nM.

`Cc1ccccc1C(=O)Nc1nc2ccccc2[nH]1` was tested, and the inhibition (Adenosine receptor A2a [1]) was “inactive”.

With `Cc1cccc(-n2nc(N)c(C(=O)CCc3ccccc3)n2)c1` the inhibition (Adenosine receptor A2a [1]) was “inactive” and the Ki (Adenosine receptor A2a [4]) was 250 nM.

With `O=C(Nc1nc2ccccc2[nH]1)c1ccccc1O` the inhibition (Adenosine receptor A2a [1]) was “inactive”.
